In ChEMBL document CHEMBL1772988, “(-)-Epigallocatechin-3-O-gallate induces nonapoptotic cell death in leukemia cells independent of the 67 kDa laminin receptor” (2011):
Calls of active or inactive are those of the source. No cut-off for these calls is given here.

Key:
HL-60 [1] = assay: Induction of 67 kDa laminin receptor expression in human HL60 cells after 24 hrs by flow cytometry analysis; format: functional, cell-based
How it was run: (§1)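 Untreated cells seeded at 1 × 10^5 cells/mL and grown 24 h. Harvested cells labelled with mouse anti-67 LR IgM in 0.5% BSA/PBS for 1 h on ice, then anti-mouse IgM-FITC for 30 min at 4 °C in the dark. Read by flow cytometry.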

Raji [2] = assay: Induction of apoptosis in human Raji cells assessed as late apoptotic or secondary necrotic cells at 10 uM after 24 hrs by measuring phosphatidylserine translocation using annexin V-FITC/propidium iodide staining by FACS (reference value: 2.2 %); format: functional
Raji [3] = assay: Induction of apoptosis in human Raji cells assessed as early apoptotic cells at 10 uM after 24 hrs by measuring phosphatidylserine translocation using annexin V-FITC/propidium iodide staining by FACS (reference value: 3.7 %); format: functional
Raji [4] = assay: Induction of apoptosis in human Raji cells assessed as late apoptotic or secondary necrotic cells at 10 uM after 6 hrs by measuring phosphatidylserine translocation using annexin V-FITC/propidium iodide staining by FACS (reference value: 2.2 %); format: functional
HL-60 [5] = assay: Growth inhibition against human HL60 cells assessed as cell viability at 10 uM after 24 hrs by trypan blue based microscopic analysis; format: functional
Raji [6] = assay: Induction of apoptosis in human Raji cells assessed as necrotic cells at 10 uM after 6 hrs by measuring phosphatidylserine translocation using annexin V-FITC/propidium iodide staining by FACS (reference value: 3.4 %); format: functional
Raji [7] = assay: Induction of apoptosis in human Raji cells assessed as early apoptotic cells at 10 uM after 12 hrs by measuring phosphatidylserine translocation using annexin V-FITC/propidium iodide staining by FACS (reference value: 3.7 %); format: functional
HL-60 [8] = assay: Growth inhibition against human HL60 cells assessed as cell viability at 10 uM after 48 hrs by trypan blue based microscopic analysis in presence of catalase; format: functional
How it was run: (§2)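 Raji cells were seeded at 1 × 10^5 cells/mL and HL60 at 5 × 10^4 cells/mL. Medium held SOD (5 U/mL), catalase (30 U/mL) or both, plus 10 μM EGCG, for 48 h. Viable cells counted after trypan blue by hemacytometer; growth rate relative to untreated. Means ± SD of more than three experiments in triplicate wells.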

HL-60 [9] = assay: Induction of apoptosis in human HL60 cells assessed as intracellular caspase-3 activation after 48 hrs (reference value: 1.3 %); format: functional
HL-60 [10] = assay: Induction of apoptosis in human HL60 cells assessed as intracellular caspase-3 activation after 24 hrs (reference value: 1.3 %); format: functional
Raji [11] = assay: Induction of intracellular reactive oxygen species production in human Raji cells at 10 uM after 1 to 3 hrs by flow cytometry; format: functional, cell-based
How it was run: (§3)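 Cells treated with 10 μM EGCG for 1 and 3 h. Then 1 × 10^5 cells stained with 5 μM H2-DCFDA for 25 min at 37 °C, washed and resuspended in PBS. Oxidised-probe fluorescence read by flow cytometry. Means ± SD of more than three separate experiments.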

Raji [12] = assay: Growth inhibition against human Raji cells assessed as cell viability at 10 uM after 24 hrs by trypan blue based microscopic analysis; format: functional
Raji [13] = assay: Induction of myeloperoxidase expression in human Raji cells after 24 hrs by flow cytometry; format: functional
How it was run: (§4)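 Untreated cells seeded at 1 × 10^5 cells/mL and grown 24 h. Fixed/permeabilised with Cytofix/Cytoperm for 20 min on ice. Stained with mouse anti-MPO mAb (1% v/v) for 1 h at room temperature, then goat anti-mouse IgG-FITC (1% v/v) for 1 h in the dark. Basal intracellular MPO read by flow cytometry.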

HL-60 [14] = assay: Cytotoxicity against human HL60 cells assessed as cell growth inhibition after 7 days by trypan blue based microscopic analysis; format: functional
How it was run: (§5)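 Cells seeded at 2 × 10^3 cells/mL in culture medium with 1 nM–10 μM compound and cultured 7 days. HL60 and Raji were grown in RPMI 1640, K562 in F-12, UT-7 in IMDM with TPO 10 ng/mL; all media had 10% heat-inactivated FBS, 37 °C, 5% CO2. Viable trypan blue-excluding cells counted by hemacytometer; growth rate = viable treated/viable untreated. Means ± SD.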

K562 [15] = assay: Cytotoxicity against human K562 cells assessed as cell growth inhibition at 10 uM after 7 days by trypan blue based microscopic analysis; format: functional; how it was run: as §5
Raji [16] = assay: Induction of apoptosis in human Raji cells assessed as intracellular caspase-3 activation after 48 hrs (reference value: 3.4 %); format: functional
Raji [17] = assay: Growth inhibition against human Raji cells assessed as cell viability at 10 uM preincubated with N-acetyl-L-cysteine for 30 mins measured after 48 hrs by trypan blue based microscopic analysis; format: functional
How it was run: (§6)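 Cells preincubated 30 min at 37 °C with 10 mM NAC, then seeded (Raji 1 × 10^5, HL60 5 × 10^4 cells/mL) and treated with 10 μM EGCG for 48 h. Viable cells were counted after trypan blue exclusion by hemacytometer. Growth rate = viable treated/viable untreated cells. Means ± SD of more than three experiments in triplicate wells.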

Raji [18] = assay: Induction of apoptosis in human Raji cells assessed as late apoptotic or secondary necrotic cells at 10 uM after 12 hrs by measuring phosphatidylserine translocation using annexin V-FITC/propidium iodide staining by FACS (reference value: 2.2 %); format: functional
HL-60 [19] = assay: Growth inhibition against human HL60 cells assessed as cell viability at 10 uM after 48 hrs by trypan blue based microscopic analysis in presence of superoxide dismutase and catalase; format: functional; how it was run: as §2
Raji [20] = assay: Induction of apoptosis in human Raji cells assessed as necrotic cells at 10 uM by measuring phosphatidylserine translocation using annexin V-FITC/propidium iodide staining by FACS; format: functional, cell-based; details: TDE = time-dependent effect
Raji [21] = assay: Induction of apoptosis in human Raji cells assessed as necrotic cells at 10 uM after 12 hrs by measuring phosphatidylserine translocation using annexin V-FITC/propidium iodide staining by FACS (reference value: 3.4 %); format: functional
Raji [22] = assay: Induction of apoptosis in human Raji cells assessed as necrotic cells at 10 uM after 24 hrs by measuring phosphatidylserine translocation using annexin V-FITC/propidium iodide staining by FACS (reference value: 3.4 %); format: functional
UT7 = assay: Cytotoxicity against human UT7 cells assessed as cell growth inhibition at 10 uM after 7 days by trypan blue based microscopic analysis; format: functional; how it was run: as §5
HL-60 [23] = assay: Growth inhibition against human HL60 cells assessed as cell viability at 10 uM preincubated with N-acetyl-L-cysteine for 30 mins measured after 48 hrs by trypan blue based microscopic analysis; format: functional; how it was run: as §6
HL-60 [24] = assay: Cell cycle arrest in human HL60 cells by assessed as accumulation at subG1 phase at 10 uM using propidium iodide staining by flow cytometry; format: functional
How it was run: (§7)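 Cells treated with 10 μM EGCG for 48 h, with or without SOD (5 U/mL) plus catalase (30 U/mL) in the medium. Harvested cells permeabilised in PBS with 0.1% Triton X-100 for 5 min on ice, stained with propidium iodide (50 μg/mL), and analysed by flow cytometry for sub-G1 fraction.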

Raji [25] = assay: Growth inhibition against human Raji cells assessed as cell viability at 10 uM after 48 hrs by trypan blue based microscopic analysis in presence of superoxide dismutase and catalase; format: functional; how it was run: as §2
Raji [26] = assay: Growth inhibition against human Raji cells assessed as cell viability at 10 uM after 48 hrs by trypan blue based microscopic analysis in presence of catalase; format: functional; how it was run: as §2
HL-60 [27] = assay: Induction of intracellular reactive oxygen species production in human HL60 cells at 10 uM after 1 to 3 hrs by flow cytometry; format: functional, cell-based; how it was run: as §3
K562 [28] = assay: Induction of myeloperoxidase expression in human K562 cells after 24 hrs by flow cytometry; format: functional; how it was run: as §4
HL-60 [29] = assay: Induction of myeloperoxidase expression in human HL60 cells after 24 hrs by flow cytometry; format: functional; how it was run: as §4
HL-60 [30] = assay: Growth inhibition against human HL60 cells assessed as cell viability at 10 uM after 48 hrs by trypan blue based microscopic analysis in presence of superoxide dismutase; format: functional; how it was run: as §2
HL-60 [31] = assay: Cell cycle arrest in human HL60 cells by assessed as accumulation at subG1 phase at 10 uM using propidium iodide staining by flow cytometry in presence of superoxide dismutase and catalase; format: functional; how it was run: as §7
Raji [32] = assay: Induction of apoptosis in human Raji cells assessed as intracellular caspase-3 activation after 24 hrs (reference value: 3.4 %); format: functional
K562 [33] = assay: Induction of 67 kDa laminin receptor expression in human K562 cells after 24 hrs by flow cytometry analysis; format: functional, cell-based; how it was run: as §1
K562 [34] = assay: Induction of intracellular reactive oxygen species production in human K562 cells at 10 uM after 1 to 3 hrs by flow cytometry; format: functional, cell-based; how it was run: as §3
Raji [35] = assay: Cytotoxicity against human Raji cells assessed as cell growth inhibition after 7 days by trypan blue based microscopic analysis; format: functional; how it was run: as §5
Raji [36] = assay: Cell cycle arrest in human Raji cells by assessed as accumulation at subG1 phase at 10 uM using propidium iodide staining by flow cytometry; format: functional; how it was run: as §7
Raji [37] = assay: Induction of apoptosis in human Raji cells assessed as early apoptotic cells at 10 uM after 6 hrs by measuring phosphatidylserine translocation using annexin V-FITC/propidium iodide staining by FACS (reference value: 3.7 %); format: functional
Raji [38] = assay: Cell cycle arrest in human Raji cells by assessed as accumulation at subG1 phase at 10 uM using propidium iodide staining by flow cytometry in presence of superoxide dismutase and catalase; format: functional; how it was run: as §7
Raji [39] = assay: Growth inhibition against human Raji cells assessed as cell viability at 10 uM after 48 hrs by trypan blue based microscopic analysis in presence of superoxide dismutase; format: functional; how it was run: as §2

O=C(O[C@@H]1Cc2c(O)cc(O)cc2O[C@@H]1c1cc(O)c(O)c(O)c1)c1cc(O)c(O)c(O)c1 [EPIGALOCATECHIN GALLATE]
Activity (HL-60 [1]): Active
Activity (Raji [2]): 13%
Activity (Raji [3]): 8.5%
Activity (Raji [4]): 4.5%
Activity (HL-60 [5]): Active
Activity (Raji [6]): 5.3%
Activity (Raji [7]): 7.7%
growth inhibition (GI) (HL-60 [8]): Active
Activity (HL-60 [9]): 4.2%
Activity (HL-60 [10]): 2.7%
Activity (Raji [11]): inactive
Activity (Raji [12]): Active
Activity (Raji [13]): 4.5%
growth inhibition (GI) (HL-60 [14]): Dose-dependent effect
growth inhibition (GI) (K562 [15]): inactive
Activity (Raji [16]): 5.4%
growth inhibition (GI) (Raji [17]): Active
Activity (Raji [18]): 7.8%
growth inhibition (GI) (HL-60 [19]): inactive
Activity (Raji [20]): tde
Activity (Raji [21]): 6.7%
Activity (Raji [22]): 14.9%
growth inhibition (GI) (UT7): inactive
growth inhibition (GI) (HL-60 [23]): Active
Activity (HL-60 [24]): 45.9%
growth inhibition (GI) (Raji [25]): inactive
growth inhibition (GI) (Raji [26]): Active
Activity (HL-60 [27]): inactive
Activity (K562 [28]): 14.3%
Activity (HL-60 [29]): 49.2%
growth inhibition (GI) (HL-60 [30]): Active
Activity (HL-60 [31]): 2.6%
Activity (Raji [32]): 3.5%
Activity (K562 [33]): Active
Activity (K562 [34]): inactive
growth inhibition (GI) (Raji [35]): Dose-dependent effect
Activity (Raji [36]): 3.8%
Activity (Raji [37]): 5.1%
Activity (Raji [38]): 5.9%
growth inhibition (GI) (Raji [39]): Active
